# Screens from PubChem.
# Shown are actives, neighbours in structure and some others; about 12% of the full set was active somewhere.
# CHOP inh: blocks CHOP induction under ER stress; CHO-K1 CHOP-promoter luciferase, tunicamycin-induced, 15-18 h; inhibition, % at 10 µM; 220,000 tested, 3.8% active;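 active = compounds that reduced the stress-induced luciferase reporter signal by more than about 70% of percent inhibition, limit read from the data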;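 also: 0% = tunicamycin plus vehicle and 100% = wells without tunicamycin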
# L major viab: reduces viability of Leishmania major promastigotes. resazurin fluorescence viability. inhibition, % at 10 µM. 200,000 tested, 9% active; in the data active = inhibition above about 50%;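 also: promastigotes grown with compound for 44 hours at 28 °C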
# Dynein cargo inh: dynein cargo transport inhibition. 3617.4 mouse cells, GR-EGFP nuclear translocation imaging; test concentration mostly 20 µM; stimulated with dexamethasone, 1 µM; stronger effect = lower value. z-score, hits read low. 220,000 tested, 0.47% active;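 active = plate z-score of nuclear minus cytoplasmic receptor signal below a set negative limit, without overly bright fluorescence or cell loss, cut at about -3.5 in these data, passing the limit was not always enough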;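 also: z-score of nuclear minus cytoplasmic ring GR-EGFP intensity difference per well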
#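 Buffer or medium: tet-free, stripped-serum medium; reagent: dexamethasone at 1.0 µM final, 30 min; incubation: 48 h induction, 1 h compound, 30 min dex at 37 °C; measured by: formaldehyde fixation, Hoechst nuclear stain, 10x automated fluorescence imaging; read-out: nuclear-to-cytoplasmic GR-EGFP distribution per well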
# Autophagy HCS: autophagy modulation, high-content screen; MEF GFP-LC3 puncta imaging; test concentration mostly 10 µM; calls only at 10 µM (by protocol); 190,000 tested, 0.98% active;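 active = percentage of spot-positive cells more than 3 SD above its plate mean, without a fluorescence outlier flag or 80% toxicity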;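 also: spot-positive cell cutoff set from DMSO-treated cells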
# b-catenin transl: beta-catenin nuclear translocation modulation. nuclear translocation activity, % at 5 µM. AID 1665. HeLa beta-catenin nuclear translocation, immunofluorescence imaging. 190,000 tested, 0.3% active;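 active = nuclear translocation activity above 50% at 5 µM, with a well cell count of 50 or more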;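 also: per-cell ratio of nuclear to cytoplasmic median beta-catenin stain intensity; plate controls were DMSO negative control for no effect and GSK-3 inhibitor IX positive control for full effect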
#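 Technique: fluorescence imaging of beta-catenin antibody stain plus DAPI / Material: human HeLa cell line / Incubation: compound treatment 24 h, 37°C, 5% CO2 / Read-out basis: % activation of per-cell nuclear versus cytoplasmic median beta-catenin signal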
# MT stabilizer: stabilizes microtubules in HeLa cells; % tubulin-high responders, % at 10 µM; HeLa tubulin immunostaining HCS, 24 h; share of cells brighter than vehicle mean+2SD; 200,000 tested, 0.83% active;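 active = plate Z-score above 3 for both tubulin-high and condensed-nucleus cell shares, with cell loss under 80%, at 10 µM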;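 also: anti alpha tubulin signal scored within the nucleus-defined area of each cell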
# * = called active by the depositor; i = inactive; . = not tested or not shown; + = active, no number.
SMILES,CHOP inh,L major viab,Dynein cargo inh,Autophagy HCS,b-catenin transl,MT stabilizer
CC(C)=C1SC(N2CCN(c3cccc(Cl)c3)CC2)=NC1=O,8.8,67.5*,0.416,i,.,3.2
O=C(N/C=C/c1ccc(Cl)cc1)NCc1ccc(Cl)cc1,-1.6,60.0*,0.845,i,-0.8,1.9
O=C(NNc1cccc(Cl)n1)Nc1ccccc1,6.7,39.1,-0.176,i,.,1.6
Cc1cc(C)n(C(=O)CCCn2nc(C)c([N+](=O)[O-])c2C)n1,3.2,22.4,0.0938,i,1.1,2.3
CCn1c(-c2ccccc2)csc1=Nc1ccc(S(=O)(=O)O)cc1,19.2,54.8*,-0.166,i,.,2.2
CC(=O)c1c(C)[nH]c(C(=O)OCc2ccccc2)c1C,13.3,-0.6,-1.13,i,1.5,1.2
O=C(CSc1nnc(CNC(=O)C23CC4CC(CC(C4)C2)C3)n1-c1ccc(F)cc1)Nc1ccccc1,28.2,3.9,0.0294,i,-3.6,5.4
CC1CCc2c(C(=O)Oc3cccc(-n4cnnn4)c3)csc2C1 (stereo unspecified),88.6*,7.0,-0.164,i,-0.3,2.7
CN(C)C(=O)Cn1cnc2c(cnn2-c2ccccc2Cl)c1=O,89.4*,-7.0,-0.507,i,-0.6,2.1
CNC(=O)c1ccsc1NC(=O)c1ccc(S(=O)(=O)N2CCCc3ccccc32)cc1,30.5,99.7*,1.69,i,2.5,5.9
Cc1cc(C)c2[nH]c(=O)c(CN(Cc3cccs3)C(=S)NCc3ccco3)cc2c1,31.8,99.0*,0.0979,i,2.0,2.8
O=C(N/N=C/c1cccc(C(F)(F)F)c1)C1CCN(c2ncc(C(F)(F)F)cc2Cl)CC1,83.2*,-7.0,-0.58,i,.,1.8
Fc1nc(F)c(F)c(NCCCNc2c(F)c(F)nc(F)c2F)c1F,87.6*,10.7,-0.199,i,1.9,2.3
CCOc1cc(CNCCc2ccc(S(N)(=O)=O)cc2)ccc1OCc1ccccc1,12.0,100.5*,0.626,i,4.6,2.6
Cc1ccc(-c2noc(CCC(=O)NCC3CCCO3)n2)cc1 (stereo unspecified),29.9,-2.8,-0.628,i,-0.5,3.6
O=S(=O)(CCN1CCN(C(c2ccccc2)c2ccccc2)CC1)C(F)(F)F,35.1,35.0,-0.861,i,0.5,2.4
Cn1c(=O)oc2cc(S(=O)(=O)N3CCC(C(=O)NCc4cccs4)CC3)ccc21,74.7*,-3.0,1.35,i,.,2.3
CC(C)(C)NC(=O)C(c1c[nH]c2ccccc12)N(C(=O)Cn1nnc(-c2ccc(F)cc2)n1)c1cccc(O)c1 (stereo unspecified),37.3,2.1,-0.0773,i,1.2,3.8
Cc1nn(CC(=O)OCC(=O)NC(C)c2ccccc2)c(C)c1[N+](=O)[O-] (stereo unspecified),9.5,-4.0,-1.12,i,1.1,3.0
CCOc1ccc(/C=C/C(=O)Nc2ccc(C(N)=O)cc2)cc1OC,22.5,-7.7,0.368,i,-0.8,2.9
Brc1ccccc1OCCCCCN1CCOCC1,-3.0,92.9*,-0.176,i,3.3,1.9
COCc1c(C(=O)N/N=C/c2cccc3ccccc23)nnn1-c1nonc1N,46.5,-2.6,0.515,i,-0.6,2.4
Cc1cc2cc(CN(Cc3ccco3)S(=O)(=O)c3c(C)ccc4nsnc34)c(=O)[nH]c2cc1C,20.3,75.6*,-0.0185,i,0.6,3.5
Cc1cc(N2CCOCC2)nc2ccc(NC(=S)N3CCCCC3C)cc12 (stereo unspecified),-31.9,85.5*,1.95,i,1.5,3.8
COc1ccc(C2c3ccc(O)cc3Oc3ncn(Cc4ccco4)c(=N)c32)cc1OC (stereo unspecified),-20.4,.,-1.45,.,2.2,.
Cc1nc2ccccc2c(=O)n1/N=C/c1cccs1,-6.2,2.9,-0.161,i,0.6,8.7
COc1ccc(CC2(CO)CCN(C(C)COc3ccccc3)CC2)cc1 (stereo unspecified),27.3,78.9*,-1.25,i,1.0,1.8
COc1ccc(CCC(C)Nc2cccc(F)c2)cc1 (stereo unspecified),87.5*,49.6,2.29,i,8.8,2.8
CCc1c(C)nc2ncnn2c1NCCc1ccc(OC)cc1,.,15.8,-0.934,i,85.0*,37.1*
